ChEMBL document CHEMBL1149321, “Synthesis, radiosynthesis, and biological evaluation of carbon-11 and iodine-123 labeled 2beta-carbomethoxy-3beta-[4'-((Z)-2-haloethenyl)phenyl]tropanes: candidate radioligands for in vivo imaging of the serotonin transporter” (J Med Chem, 2004)

How the values were obtained:
Rattus norvegicus [1] = assay: Distribution of the radio labelled compound in blood of rat brain after intravenous administration in absence of blocker after 60 min; format: ADME, organism-based; conditions: in vivo, 1 h
Outline: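 Male Sprague–Dawley rats (200–250 g), ketamine/xylazine anesthesia, tail-vein cannula. Blocker (4 mg/kg) or nothing given 15 min before iv [123I]ZIET in 10% ethanol/saline. Killed 60 min post-tracer.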

[2] = Ratio of radioactivity in frontal cortex of rat brain to that of rat cerebellum after intravenous administration after 30 min; format: functional
Outline: (§1)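 Male Sprague–Dawley rats (200–250 g) given ~20 μCi [123I] tracer iv in 0.2 mL 10% ethanol/saline under ketamine/xylazine; killed at 5, 30, 60, 120 min (n = 5; n = 4 at 120 min). Brain regions dissected, gamma counted, decay-corrected to %ID/g; regional uptake divided by cerebellum.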

Rattus norvegicus [3] = assay: Distribution in hippocampus of rat brain after intravenous administration by using [123I]ZIET after 120 min; format: ADME, organism-based; conditions: in vivo, 2 h
Outline: (§2)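 Male Sprague–Dawley rats (200–250 g), fed ad libitum, given ~20 μCi radiotracer iv via tail-vein cannula in 0.2 mL 10% ethanol/saline under ketamine/xylazine im anesthesia. Killed at 5, 30, 60 or 120 min (n = 5; n = 4 at 120 min). Brain regions dissected, weighed, gamma-counted with dose standards, decay-corrected; mean %ID/g ± SE.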

Rattus norvegicus [4] = assay: Distribution in striatum of rat brain after intravenous administration by using [123I]-ZIET after 30 min; format: ADME, organism-based; conditions: in vivo, 0.5 h; outline: as §2
Rattus norvegicus [5] = assay: Distribution of the radio labelled compound in occipital cortex of rat brain after intravenous administration in presence of citalopram after 60 min; format: ADME, organism-based; conditions: in vivo, 1 h
Outline: (§3)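 Male Sprague–Dawley rats (200–250 g) under ketamine/xylazine anaesthesia with tail-vein cannulas. Blocker or none given 15 min before ~20 μCi [123I] tracer iv in 0.2 mL 10% ethanol/saline; blocker dose 4 mg/kg.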

Rattus norvegicus [6] = assay: Distribution of the radio labelled compound in striatum of rat brain after intravenous administration in absence of blocker after 60 min; format: ADME, organism-based; conditions: in vivo, 1 h; outline: as §3
Rattus norvegicus [7] = assay: Distribution in hypothalamus of rat brain after intravenous administration by using [123I]ZIET after 120 min; format: ADME, organism-based; conditions: in vivo, 2 h; outline: as §2
Rattus norvegicus [8] = assay: Distribution in hippocampus of rat brain after intravenous administration by using [123I]ZIET after 30 min; format: ADME, organism-based; conditions: in vivo, 0.5 h; outline: as §2
Rattus norvegicus [9] = assay: Distribution of the radio labelled compound in hypothalamus of rat brain after intravenous administration in absence of blocker after 60 min; format: ADME, organism-based; conditions: in vivo, 1 h; outline: as §3
Rattus norvegicus [10] = assay: Distribution of the radio labelled compound in occipital cortex of rat brain after intravenous administration in absence of blocker after 60 min; format: ADME, organism-based; conditions: in vivo, 1 h; outline: as §3
Rattus norvegicus [11] = assay: Distribution in brainstem of rat brain after intravenous administration by using [123I]ZIET after 120 min; format: ADME, organism-based; conditions: in vivo, 2 h; outline: as §2
Rattus norvegicus [12] = assay: Distribution in occipital cortex of rat brain after intravenous administration by using [123I]ZIET after 30 min; format: ADME, organism-based; conditions: in vivo, 0.5 h; outline: as §2
[13] = Ratio of radioactivity in occipital cortex of rat brain to that of rat cerebellum after intravenous administration after 5 min; format: functional; outline: as §1
[14] = Ratio of radioactivity in frontal cortex of rat brain to that of rat cerebellum after intravenous administration after 120 min; format: functional; outline: as §1
Rattus norvegicus [15] = assay: Distribution in rest of rat brain after intravenous administration by using [123I]ZIET after 60 min; format: ADME, organism-based; conditions: in vivo, 1 h; outline: as §2
[16] = Ratio of radioactivity in hippocampus of rat brain to that of rat cerebellum after intravenous administration after 30 min; format: functional; outline: as §1
Rattus norvegicus [17] = assay: Distribution in striatum of rat brain after intravenous administration by using [123I]-ZIET after 5 min; format: ADME, organism-based; conditions: in vivo; outline: as §2
Rattus norvegicus [18] = assay: Distribution of the radio labelled compound in hypothalamus of rat brain after intravenous administration in presence of citalopram after 60 min; format: ADME, organism-based; conditions: in vivo, 1 h; outline: as §3
Rattus norvegicus [19] = assay: Distribution in blood of rat brain after intravenous administration by using [123I]ZIET after 120 min; format: ADME, organism-based; conditions: in vivo, 2 h; outline: as §2
Rattus norvegicus [20] = assay: Distribution of the radio labelled compound in striatum of rat brain after intravenous administration in presence of citalopram after 60 min; format: ADME, organism-based; conditions: in vivo, 1 h; outline: as §3

Structure (SMILES): COC(=O)C1C(c2ccc(/C=C\[123I])cc2)CC2CCC1N2C (stereo not given)
- Activity (Rattus norvegicus [1]): 0.22
- Ratio [2]: 2
- Activity (Rattus norvegicus [3]): 0.47
- Activity (Rattus norvegicus [4]): 0.76
- Activity (Rattus norvegicus [5]): 0.2
- Activity (Rattus norvegicus [6]): 0.42
- Activity (Rattus norvegicus [7]): 0.6
- Activity (Rattus norvegicus [8]): 0.72
- Activity (Rattus norvegicus [9]): 0.42
- Activity (Rattus norvegicus [10]): 0.46
- Activity (Rattus norvegicus [11]): 0.41
- Activity (Rattus norvegicus [12]): 0.76
- Ratio [13]: 1.3
- Ratio [14]: 3.4
- Activity (Rattus norvegicus [15]): 0.54
- Ratio [16]: 1.7
- Activity (Rattus norvegicus [17]): 0.39
- Activity (Rattus norvegicus [18]): 0.2
- Activity (Rattus norvegicus [19]): 0.38
- Activity (Rattus norvegicus [20]): 0.26
